According to ChEMBL document CHEMBL4513216, “Probing the Open Global Health Chemical Diversity Library for Multistage-Active Starting Points for Next-Generation Antimalarials” (ACS Infect Dis, 2020):

assay: Toxicity liver stage against HepG2, at 10uM; format: cell-based; design: test concentration 10 uM, cell line HepG2-A16-CD81EGFP; conditions: human, HepG2-A16-CD81EGFP cells; read-out: INHIBITION
How it was run: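 Uninfected HepG2-A16-CD81EGFP cells, 3 × 10^3 per well, 1536-well, plated on prespotted compound at 10 μM final, parasite-free screening media added to match infected plates; puromycin 10 μM positive, DMSO 0.5% negative; run in parallel with 48 h PbLuc assay at 37 °C, 5% CO2; viability by CellTiter-Glo luminescence, normalized to controls.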

Row | SMILES | cytotoxicity at 10 µM
1 | Cc1ccc2c(c1)c(Sc1ccccc1)c(CC(=O)O)n2C | 3.56%
2 | COc1ccc2[nH]cc(C(=O)CNc3nccs3)c2c1 | 4.32%
3 | O=C(Nc1nc2c(s1)CN(S(=O)(=O)C1CC1)CC2)c1ccsc1 | 24.9%
4 | CCN(CC)C(=O)c1nc2c(s1)CCN(C(=O)CCC(=O)OC)CC2 | 12.9%
5 | O=C(c1ncn2c(C3CCN(CC4CC4)CC3)ccnc12)N1CCCC1 | -3%
6 | Cc1ccc(C(=O)N2CCc3ncnc(C)c3CC2)cn1 | 9.75%
7 | CCc1c(C)nc2n(c1=O)CC(C(=O)Nc1nccs1)CS2 (stereo not drawn) | 1.83%
8 | O=C(Cn1cc(C(=O)O)ccc1=O)Nc1ccc(F)cc1Cl | 0.381%
9 | CCc1oc2ccc(NS(C)(=O)=O)cc2c1C(=O)OC | 6.8%
10 | CCn1nc(C)c(NC(=O)C(C)C)c1C | 1.73%
11 | Cc1cc2nc(SCC(=O)NC(C)C)n(Cc3ccco3)c(O)c-2n1 | 10.5%
12 | COCCCNC(=O)CCn1nc(C)c2ccccc21 | 9.87%
13 | NC(=O)C1(Cc2ccccc2-c2cncnc2)CCCNC1 (stereo not drawn) | 3.35%
14 | COc1ccc(-c2cc(C3CCCCCN3S(C)(=O)=O)on2)cc1 (stereo not drawn) | 0.46%
15 | CS(=O)(=O)c1cc(Cl)cnc1C1CCN(C(=O)C2CCCO2)CC1 (stereo not drawn) | 4.38%
16 | Cc1cc(C(=O)N2CCC(O)(Cn3ccc4ccncc43)CC2)on1 | 7.55%
17 | O=C(Cn1cnc2cc3c(cc21)OCCCO3)NCCc1ccccc1 | 7.57%
18 | CNc1cncc(C2CCN(S(C)(=O)=O)CC2)n1 | 3.54%
19 | Cc1ccc(S(=O)(=O)N2CCC(c3n[nH]cc3C(=O)N(C)C)CC2)cc1 | -1.73%
20 | Cc1cnc(N2CCOC(C(=O)NCc3ccccc3)C2)s1 (stereo not drawn) | -2.84%
21 | COc1ccc(Br)cc1SCCCS(C)(=O)=O | 3.85%
22 | N#Cc1ccc(S(=O)(=O)Nc2ccc(N3CCOCC3)cn2)cc1 | 0.966%
23 | Cn1cc(-c2noc(C3(C)CCOCC3)n2)cn1 | -5.65%

Row | SMILES | cytotoxicity at 10 µM
24 | CC(C)Cc1nc(CS(=O)(=O)C(C)C(=O)N2CCOCC2)no1 (stereo not drawn) | 3.13%
25 | CN(CCc1nc(-c2cccc(Cl)c2)no1)CCn1cccn1 | 8.86%
26 | O=C(NC(C1CC1)C1CC1)c1cccc[n+]1[O-] | 10.8%
27 | CCN(C)c1ccc(CNC(=O)CCn2cc(C)cn2)cc1F | -9.51%
28 | c1ccc(C2(NCC3CNc4ccnn4C3)CCC2)cc1 (stereo not drawn) | -5.34%
29 | NC(=O)Nc1cccc(CNC(=O)CCCOCc2ccccc2)c1 | -8.06%
30 | Cc1cc(C2CCCN(C(=O)COc3ccc(F)cc3F)C2)n[nH]1 (stereo not drawn) | 5.93%
31 | O=C(CCCn1cccn1)N1CCCC(n2cncn2)C1 (stereo not drawn) | 6.61%
32 | O=C1CN(C(=O)CSC2CCCc3ccccc32)CCN1 (stereo not drawn) | -9.45%
33 | COc1ccc(C(CC(=O)O)NC(=O)CCc2cccs2)cc1OC (stereo not drawn) | -6.33%
34 | Cn1cc(C(=O)CC2CCCN2C(=O)c2ccc(Cl)o2)cn1 (stereo not drawn) | -4.57%
35 | CC(C)C1CCCN1CC(=O)NCc1ccc(OCC(N)=O)cc1 (stereo not drawn) | 7.01%
36 | CC1CCC(NC(=O)CNC2(c3ccc(F)cc3)CCOCC2)CC1 (stereo not drawn) | 7.79%
37 | Cc1cccc2nc(CNC(=O)N3CCC(N4CC=CC4)C3)cn12 (stereo not drawn) | 5.88%
38 | CC(=O)N(Cc1ncc(C)o1)C1CCN(CCc2ccncc2)C1 (stereo not drawn) | 1.3%
39 | CCOC(=O)NC(=O)CSC(C)c1ccccc1F (stereo not drawn) | -15.1%
40 | Cc1ccc(C(=O)NCc2ccc(N3CCNC(=O)C3)c(F)c2)cc1 | -3.31%
41 | CCC(CC)c1cc(CNC(=O)N2CCCN(C(C)=O)CC2)on1 | -7.55%
42 | Cc1noc(CCCC(=O)NC(C)c2nnc3n2CCC3)n1 (stereo not drawn) | 0.259%
43 | CCOCCN1CCN(Cc2nnc(C3CC3)o2)CC1 | 1.95%
44 | O=C1CCC(=O)N1CCN1CCOC(c2ccsc2)C1 (stereo not drawn) | 7.55%
45 | COCCOCCNS(=O)(=O)C1CS(=O)(=O)c2ccccc21 (stereo not drawn) | -15.3%
46 | Cn1ccnc1CCNS(=O)(=O)Cc1cccc(C#N)c1 | 0.867%

Row | SMILES | cytotoxicity at 10 µM
47 | CNS(=O)(=O)c1ccc(CNC(=O)c2cc(C)no2)cc1 | 5.12%
48 | CC(NC(=O)NCCNc1cccc(F)c1C#N)c1cccs1 (stereo not drawn) | -1.31%
49 | OCCOc1cc(F)ccc1NCc1nc(-c2cccs2)no1 | -46.1%
50 | Cc1noc(CCCC(=O)Nc2cc(C(F)(F)F)c[nH]c2=O)n1 | -10.8%
51 | COc1ccc(NC2CCN(C3CC3)C2=O)cn1 (stereo not drawn) | -10%
52 | Cc1nc(CN(CCS(C)(=O)=O)C(C)(C)C)no1 | -1.86%
53 | CS(=O)(=O)c1cccc(S(=O)(=O)NC(=O)CC2CCCC2)c1 | -7.59%
54 | O=C(NCCC1Cc2ccccc2C1)N1CCCC(O)C1 (stereo not drawn) | 22.2%
55 | CN(Cc1nnc(C2CCC2)o1)C(C(N)=O)c1cccc(F)c1 (stereo not drawn) | 16.7%
56 | O=C(NCC1CCCCO1)c1ccc(-c2cccs2)[nH]c1=O (stereo not drawn) | -7.03%
57 | CCC(CC)c1nnc(NC(=O)N2CCC(C(N)=O)CC2)s1 | 8.26%
58 | CCOc1ccnc(N2CCN(C(=O)CCc3ccsc3)CC2)n1 | 8.15%
59 | O=C(O)c1ccc(S(=O)(=O)Nc2cccc(CC(F)(F)F)c2)c(F)c1 | -6.19%
60 | CCCN1C(=O)C2(CCCCC2)NC1c1cn(C)c(=O)n(C)c1=O (stereo not drawn) | 4.45%
61 | COc1ccc(CCC(=O)Nc2ccncc2C)cc1 | 16.1%
62 | O=C(NCC1CCS(=O)(=O)C1)c1sccc1-c1ccc(F)cc1 (stereo not drawn) | -1.79%
63 | Cc1ccc(C(=O)NC(C)CN2CCCC2=O)c(=O)[nH]1 (stereo not drawn) | -0.524%
64 | Cc1ncc(-c2ccnc(N3CCCCCC3)n2)c(-c2cccnc2)n1 | 6.21%
65 | CC(C)[C@H]1CN(Cc2nccn2C)C[C@@H]1NC(=O)CCS(C)(=O)=O | -8.85%
66 | CCN(CCO)C[C@@H]1CN(c2cc(C(F)(F)F)cc(C)n2)C[C@@H]1CO | -1.7%
67 | Cc1c(C(=O)N2CCC3(CCCNC3=O)C2)sc2nc[nH]c(=O)c12 (stereo not drawn) | -10.7%
68 | COc1ccc2c(c1)OCC(CNC(=O)c1cnc(O)cn1)C2 (stereo not drawn) | -1.09%
69 | COC[C@]1(O)CCN(c2cc(C3CC3)ncn2)CC1(C)C | -1.53%

Row | SMILES | cytotoxicity at 10 µM
70 | Cc1nn(C)c2nc(N3CCC(C(O)c4nccn4C)CC3)sc12 (stereo not drawn) | 0.79%
71 | CC(C)n1cnnc1Cn1ccc2ncccc2c1=O | 0.86%
72 | CC(C)CCN1CCNC(=O)C1CC(=O)NCCc1cc(O)ncn1 (stereo not drawn) | -0.806%
73 | Cc1noc(C)c1C1CCCN1C(=O)c1cn2ccsc2n1 (stereo not drawn) | 12.3%
74 | CC(C)(C)N1CC(C(=O)NCc2noc(Cc3ccccc3)n2)CC1=O (stereo not drawn) | 0.824%
75 | CC[C@@]1(O)CCN(C(=O)c2ccoc2)C[C@H]1O | 4.63%
76 | CCC1CN(C(=O)c2cncc(C)c2)CCC(=O)N1Cc1ccccc1 (stereo not drawn) | 9.33%
77 | CO[C@H]1CN(C(C)C)C[C@@H]1NC(=O)Nc1cccc(SC)c1 | 2.85%
78 | COC(=O)N1CCCCC1C(=O)N1CCN(c2ncccc2C)CC1 (stereo not drawn) | 3.37%
79 | Cc1ccc(C)c(OCc2cc(C(=O)N(C)Cc3cnn(C)c3)no2)c1 | -6.12%
80 | COc1ccccc1N1CCC(N2CCOC(C(F)(F)F)C2)CC1 (stereo not drawn) | -1.45%
81 | CCn1cc(CN2CCC(c3ccncc3)CC2)cc1C#N | -5.38%
82 | CCN(CC)C(=O)[C@@H]1C[C@H](NC(=O)c2cccn2C(C)C)CN1C | 7.57%
83 | CCCOCC1CCN(C(=O)Cn2cccc(OC)c2=O)C1 (stereo not drawn) | 5.88%
84 | Cc1nc(CN2CCC(Oc3ccc(F)cc3C)(C(=O)O)CC2)co1 | 2.28%
85 | Cc1nn(CCO)cc1CN1CCCN(C2CCCC2)CC1 | 0.292%
86 | COCCn1cncc1Cn1ncc2ccccc2c1=O | 1.77%
87 | O=C(N[C@@H]1CCN(Cc2cccc3nonc23)C[C@H]1O)c1cccnc1 | -2.3%
88 | Cn1ccc2cc(C(=O)N3CCOCC3)ccc21 | 1.91%
89 | COc1ccc(-n2cccn2)cc1S(=O)(=O)N1C[C@H](C2CC2)[C@@H](N)C1 | 4.69%
90 | Cc1cc(-c2nnc(SCC(=O)O)n2C(C)c2ccccc2)nn1C (stereo not drawn) | -1.1%
91 | CCOC(=O)N1CC(C)=C(C)CN1C(=O)Nc1ccc(Cl)c(Cl)c1 | -0.113%
92 | Cc1ccc(-c2nc(CNC3CCc4ncnn4C3)co2)cc1 (stereo not drawn) | -3.75%

Row | SMILES | cytotoxicity at 10 µM
93 | COc1ccccc1C(=O)Nc1cc(CC(C)C)nn1C | -12.5%
94 | Cc1cccc(OCCNC(=O)CN2CCCC2Cn2cncn2)c1 (stereo not drawn) | -4.03%
95 | Cc1ncncc1C(=O)NCCn1nc2ccccn2c1=O | -6.89%
96 | Cc1nc(CN2CCCN(C(=O)CCc3ccco3)CC2)cs1 | 0.386%
97 | CCNC(c1ccc(C)cc1)c1cccnc1 (stereo not drawn) | 0.533%
98 | COc1ccc(CCNC(=O)NCC(O)c2cccc(F)c2)cc1 (stereo not drawn) | -6.33%
99 | COc1cccc(COCC(=O)N2CCCC(n3cccn3)C2)c1 (stereo not drawn) | -0.363%
100 | CSc1nccn1-c1cccc(C(=O)NCc2nnc(C)n2C)c1 | -9.46%
101 | O=C(CCn1cccn1)N1CCN(CC(F)F)CC1 | -5.11%
102 | CN(Cc1ncc[nH]1)CC(c1cccs1)N1CCOCC1 (stereo not drawn) | -4.22%
103 | CC(NC(=O)NCCCOC1CCCCC1)c1nncn1C (stereo not drawn) | -7.47%
104 | CC(CC#N)NC(=O)c1cc(Br)c2c(c1)OCCO2 (stereo not drawn) | 5.56%
105 | O=C(COc1cccc(Br)c1)N1CCOCC1c1ncon1 (stereo not drawn) | -9.36%
106 | CC(Cn1cccn1)NC(=O)NCc1ccc(S(N)(=O)=O)cc1 (stereo not drawn) | 3.63%
107 | CN(C)C(=O)c1sc2ncccc2c1C1CNCCO1 (stereo not drawn) | 2.35%
108 | CN(C)c1ccc(CNCc2cnc(N3CCOCC3)nc2)cn1 | 9.44%
109 | c1csc(CN2C[C@H](OCC3CC3)[C@H]3COC[C@H]32)n1 | 2.57%
110 | CCc1ccc(CN2CCc3ncnc(N4CCOCC4)c3CC2)o1 | -2.05%
111 | COCC1CC2(CCN(Cc3ccncc3)CC2)CN1C(C)C (stereo not drawn) | 1.73%
112 | CCCn1nccc1NC(=O)CN1CCc2c(nc(C(C)C)n2C)C1 | 4.02%
113 | CCc1noc(CN2C[C@@H]3CC[C@H]2CN(C2Cc4ccccc4C2)C3)n1 | -0.268%
